TAAR1 antagonist: human TAAR1 antagonism; AID 624466; 360,000 tested, 1.5% active; Q96RJ0; inhibition, % at 3 µM; CHO RD-HGA16 TAAR1, Fluo-8 calcium fluorescence, antagonist;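 active = inhibition above a per-plate cutoff, the mean inhibition of test compounds on that plate plus 3 SD, cut at about 49% in these data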;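 note: 0% = DMSO plus EC80 beta-PEA response and 100% = DMSO alone without agonist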
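Test system – hTAAR1-expressing CHO RD-HGA16 cells, Gα16-coupled · Reagent – β-PEA at EC80 concentration, post-compound challenge · Compound dosing – 3 µM, single point · Timing – 140 s kinetic read after compound, 140 s after agonist · Detection – Fluo-8 intracellular calcium dye fluorescence, real-time kinetic reads · Control set – DMSO and EC80 PEA controls · Repeats – n of 1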
TAAR1 agonist: agonists of human TAAR1. AID 624467. activation, % at 3 µM. CHO RD-HGA16 TAAR1, Fluo-8 calcium fluorescence; vehicle wells 0%, saturating PEA agonist 100%. 360,000 tested, 0.99% active. Q96RJ0;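 active = activation above the mean activation of all test compounds in the run plus 3 SD, cut at about 38% in these data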
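Signal – calcium-sensitive Fluo-8 signal, excitation 470-495, emission 515-575 nm · System – RD-HGA16 (CHO) cells co-expressing Gα16 and hTAAR1 · Incubation – 17-24 h seeding, 75 min 37 °C dye, 30 min RT · Compound dosing – 3 µM single concentration · Repeats – no replicates (n 1)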
M1 antag: human CHRM1 antagonism. P11229. 360,000 tested, 1.3% active. CHO-K1 hM1, Fluo-8 calcium fluorescence, ACh EC80 antagonist. inhibition, % at 3 µM. AID 588852;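 active = percent inhibition above its own plate's cutoff, namely the mean of that plate's compound wells plus 3 SD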;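 note: peak over basal fluorescence ratio during 140 s after agonist addition; 0% = ACh EC80 plus DMSO and 100% = DMSO alone without agonist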
Target sequence (P11229 whole entry, looked up): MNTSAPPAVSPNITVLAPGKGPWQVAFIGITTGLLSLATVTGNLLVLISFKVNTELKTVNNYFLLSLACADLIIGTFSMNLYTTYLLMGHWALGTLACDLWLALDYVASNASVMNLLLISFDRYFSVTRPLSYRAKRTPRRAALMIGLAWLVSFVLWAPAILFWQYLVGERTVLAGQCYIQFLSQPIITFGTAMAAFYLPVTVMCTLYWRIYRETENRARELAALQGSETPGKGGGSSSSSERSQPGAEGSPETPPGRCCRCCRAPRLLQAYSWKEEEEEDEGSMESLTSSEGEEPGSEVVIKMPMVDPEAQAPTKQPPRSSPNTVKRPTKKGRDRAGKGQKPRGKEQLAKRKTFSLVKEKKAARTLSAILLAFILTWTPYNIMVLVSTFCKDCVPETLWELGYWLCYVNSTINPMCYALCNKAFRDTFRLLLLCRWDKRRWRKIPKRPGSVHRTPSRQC
M1 PAM: human CHRM1 positive allosteric modulation | AID 588819 | CHO-K1 hM1, Fluo-8 calcium fluorescence, ACh EC20; 0% = ACh EC20, 100% = maximal ACh | activation, % at 3 µM | P11229 | 360,000 tested, 0.088% active; in the data active = activation above about 19%, passing the limit was not always enough
CHRM1 agonist: activates human CHRM1 receptor; 360,000 tested, 0.33% active; CHO-K1 hM1, Fluo-8 calcium fluorescence, agonist mode; 0% DMSO, 100% acetylcholine EC100; P11229; activation, % at 3 µM; AID 588814;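 active = activation above the run's mean compound activation plus 3 SD, cut at about 16% in these data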;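 note: peak over basal fluorescence ratio within a 140 s kinetic read after compound addition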
nonsel antag count: nonselective antagonism, TAAR1 counter-screen. shares compounds with TAAR1 antagonist. counterscreen cell line, calcium fluorescence, antagonist mode. inhibition, % at 3 µM. 2,400 tested, 77% active. AID 651780; in the data active = inhibition above about 22%;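 note: CHO-Ga16 host cells stimulated with ATP at an EC80 level; 0% = agonist EC80 plus vehicle and 100% = vehicle without agonist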
TAAR1 ant conf: human TAAR1 antagonism, confirmed; 2,400 tested, 40% active; TAAR1-expressing cells, fluorescence antagonist read-out; shares compounds with TAAR1 antagonist; inhibition, % at 3 µM; in the data active = inhibition above about 49%;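 note: CHO-Ga16 host cells challenged with agonist PEA near its EC80; 0% = agonist at EC80 plus vehicle and 100% = vehicle with no agonist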
Ga16 nonsel ag: counter-screen for TAAR1 antagonists: nonselective Ga16 agonists; AID 651953; Ga16-expressing cells, calcium fluorescence, agonist counterscreen; activation, % at 3 µM; 2,400 tested, 18% active; shares compounds with TAAR1 antagonist; in the data active = activation above about 12%;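 note: 0% = vehicle wells and 100% = saturating stimulus response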
TAAR1 ag count: TAAR1 agonism, antagonist counter-screen; shares compounds with TAAR1 antagonist; 2,400 tested, 2% active; hTAAR1 cell line, fluorescence activation, agonist mode; activation, % at 3 µM; in the data active = activation above about 37%;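 note: CHO cells stably expressing TAAR1 with calcium dye readout; 0% = DMSO vehicle and 100% = full agonist response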
Numbers without * were called inactive; / = not tested or not shown. Shown are actives, neighbours in structure and some others; about 3.4% of the full set was active somewhere.

SMILES	TAAR1 antagonist	TAAR1 agonist	M1 antag	M1 PAM	CHRM1 agonist	nonsel antag count	TAAR1 ant conf	Ga16 nonsel ag	TAAR1 ag count
COc1ccc(CNC(=O)C(c2ccco2)N(Cc2ccccc2)C(=O)Cc2cccs2)cc1 (stereo unspecified)	85*	20	13	-7	2	33*	55*	12*	12
O=C(COc1ccccc1C(=O)c1cnn(-c2ccccc2)c1)Nc1ccccc1	53*	2	7	-3	-3	24*	41	6	6
Cc1nc2c(c(=O)c3ccccc3n2C)c(=O)n1C1CCCC1	11	11	/	/	/	/	/	/	/
CC(=O)N1CCN(c2ccc(NC(=O)c3ccc(C(C)(C)C)cc3)cc2)CC1	62*	27	11	-10	-5	29*	46	9	10
CN(Cc1cnn(-c2ccccc2)c1)C(=O)c1cccc(S(=O)(=O)N(C)c2ccccc2)c1	63*	3	15	-14	0	35*	42	9	4
COc1cc(NC(=O)c2cccc3c(-c4cccnc4)coc23)cc(OC)c1OC	76*	20	20	-14	3	29*	59*	16*	15
COc1ccc(C(=O)Oc2cccc(Nc3ncnc4ccccc34)c2)cc1OC	69*	12	18	-14	0	43*	54*	12*	5
CC(=O)c1ccc(NC(=O)c2ccc3c(=O)n4c(nc3c2)CCCCC4)cc1	8	7	5	-8	-2	/	/	/	/
Nc1ncnc2nc(N3CCN(C(=O)c4ccccc4)CC3)[nH]c12	102*	-6	-13	5	-3	6	4	4	4
CCCn1c(C)c(CC(=O)Nc2ccc(N(C)c3ccccn3)cc2)c2ccccc21	4	-3	/	/	/	/	/	/	/
O=C(Cc1ccc(Cl)c(Cl)c1)Nc1ccccc1N1CCOCC1	18	4	-3	5	-4	/	/	/	/
CC(C)C[C@@H]1Cc2[nH]c(=S)[nH]c(=O)c2[C@H](C)O1	2	2	/	/	/	/	/	/	/
Cc1ccc(C(=O)Nc2cccc(C(=O)N/N=C/c3ccccc3F)c2)cc1	65*	13	11	-10	-4	30*	48	8	3
COc1ccc(C(C(=O)NC2CCCC2)N(Cc2ccco2)C(=O)c2snc(C(N)=O)c2N)cc1OC (stereo unspecified)	43	14	12	-7	-2	/	/	/	/
O=C1NC2(CCCCCC2)C(=O)N1Cc1cccc([N+](=O)[O-])c1	101*	-2	4	1	-2	0	5	1	5
Cc1c(C(=O)Nc2ccc(F)cc2)oc2ccc(S(=O)(=O)N3CCC4(CC3)OCCO4)cc12	62*	24	21	-11	1	40*	50*	12*	9
CC(C)C[C@H]1CN(CCCC[C@H]2CNC(=O)C(=O)N2CCc2ccc(O)cc2)C(=O)C(=O)N1Cc1ccccc1	-11	0	/	/	/	/	/	/	/
O=S1(=O)c2ccc(Br)cc2OC2CCCC[C@@H]2N1Cc1ccccc1 (stereo partly specified)	10	0	/	/	/	/	/	/	/
CCN(CC)CCSc1nc(O)c(-c2ccccc2)c(=O)[nH]1	2	8	-2	10	0	/	/	/	/
Cc1ccc(C)c(NC(=O)/C(C#N)=C/c2cn(CC(=O)NCc3ccco3)c3ccccc23)c1	103*	2	15	-2	-6	6	12	7	6
O=C(NS(=O)(=O)c1ccccc1[N+](=O)[O-])[C@H]1O[C@@H](n2ccc(=O)[nH]c2=O)[C@H](O)[C@@H]1O	-24	1	/	/	/	/	/	/	/
O=C(NCc1ccccc1)[C@@H]1CCCN1C(=O)[C@H]1CCCN1C(=O)c1ccc(F)cc1	-26	0	/	/	/	/	/	/	/
O=C(NCc1ccccc1)c1cc2ccc(O)cc2oc1=O	9	8	-12	8	1	/	/	/	/
COc1ccc(NC(=O)c2cc(-c3cccnc3)nc3ccc(C)cc23)cc1OC	19	12	1	-4	-2	/	/	/	/
CCCCNc1nc(N(C)c2ccccc2)nc(-n2ccnc2)n1	50*	17	2	-8	-7	3	-5	0	0
SMILES	TAAR1 antagonist	TAAR1 agonist	M1 antag	M1 PAM	CHRM1 agonist	nonsel antag count	TAAR1 ant conf	Ga16 nonsel ag	TAAR1 ag count
CCN(C[C@H]1N[C@@](C)(C(=O)OC)[C@H]2C(=O)N(Cc3ccccc3)C(=O)[C@@H]12)C(=O)COC	-13	0	-13	8	0	/	/	/	/
O=C1OCC2=Nc3cccc4cccc(c34)N12	-6	2	/	/	/	/	/	/	/
C=CCN1C[C@H](COC(=O)c2cccc(OC)c2)Oc2cccc(F)c2S1(=O)=O	79*	9	/	/	/	41*	56*	12*	9
COC(=O)N1C[C@@H]2Oc3nccnc3O[C@@H]2C[C@@H]1c1ccccc1Br	-25	1	/	/	/	/	/	/	/
COc1ccc(/C=N/NC(=O)c2ccccc2OCc2ccccc2)c(OC)c1	49*	3	9	-16	-14	7	31	2	1
CCc1noc(C)c1C(=O)Nc1nc(-c2ccc(NC(C)=O)cc2)cs1	70*	18	19	-7	-1	29*	48	22*	31
CCCCN(CCCC)CCCNC(=O)Cn1cc(C)c(=O)[nH]c1=O	-10	0	/	/	/	/	/	/	/
C=CC[C@@H](Cc1ccc(F)cc1)C(=O)OC[C@H]1CCCN1C(=O)[C@@H](CC=C)CC(=O)N[C@H](CO)Cc1ccccc1	81*	22	11	5	2	41*	43	13*	7
Cc1ccc(-c2cc(C(=O)N(C)CC(=O)Nc3ccccc3Br)c3ccccc3n2)o1	66*	14	23	-8	-1	34*	50*	12*	13
CCOc1cc(/C=N/NC(=O)c2cc(-c3cccc(OC)c3)nc3ccccc23)ccc1O	76*	8	19	-8	0	14	46	8	8
OC[C@@H]1CN(Cc2ccc(F)cc2)C[C@H](n2cnc3c(N4CCN(c5ccccc5)CC4)ncnc32)O1	64*	10	2	-7	0	36*	55*	18*	20
CC(C)C[C@H]1CNC(=O)C(=O)N1C[C@@H]1CCCN1C[C@H](Cc1ccccc1)N1C[C@H](CC(C)C)N(CC2CCCCC2)C(=O)C1=O	-19	1	/	/	/	/	/	/	/

From PubChem
